In ChEMBL document CHEMBL4619820, “Development of Novel AKR1C3 Inhibitors as New Potential Treatment for Castration-Resistant Prostate Cancer” (J Med Chem, 2020):
Residue numbers refer to the chain shown, from its start. Active and inactive are the calls of the source. The rule behind the calls is not given here.

Species on record: Homo sapiens
Test: Ratio of IC50 for inhibition of recombinant AKR1C1 (unknown origin) inhibition of recombinant AKR1C3 (unknown origin)
Conditions: not given

Compound	Ratio IC50
N=c1oc2c(O)cccc2cc1C(=O)Nc1ccccc1C(F)(F)F	> 500
N=c1oc2c(O)cccc2cc1C(=O)Nc1cccc(F)c1	> 340
N=c1oc2c(O)cccc2cc1C(=O)Nc1ccccc1Cl	> 180
N=c1oc2c(O)cccc2cc1C(=O)Nc1cccc(Cl)c1	> 220

Target: T1, Carbonyl reductase [NADPH] 1 (Homo sapiens, UniProt P16152)
T1 sequence (P16152 whole entry): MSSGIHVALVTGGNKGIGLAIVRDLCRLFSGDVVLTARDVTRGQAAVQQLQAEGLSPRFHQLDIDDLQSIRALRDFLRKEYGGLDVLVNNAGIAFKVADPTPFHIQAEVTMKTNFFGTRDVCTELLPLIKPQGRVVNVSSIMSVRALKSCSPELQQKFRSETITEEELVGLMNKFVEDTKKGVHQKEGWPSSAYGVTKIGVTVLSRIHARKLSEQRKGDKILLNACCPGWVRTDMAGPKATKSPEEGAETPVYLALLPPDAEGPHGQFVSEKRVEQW
Test: Inhibition of CBR1 (unknown origin)
Conditions: not given

Compound	IC50 [nM]
N=c1oc2c(O)cccc2cc1C(=O)Nc1ccccc1C(F)(F)F	75
N=c1oc2c(O)cccc2cc1C(=O)Nc1cccc(F)c1	370
N=c1oc2c(O)cccc2cc1C(=O)Nc1ccccc1Cl	34
N=c1oc2c(O)cccc2cc1C(=O)Nc1cccc(Cl)c1	120

System: CWR22R
Test: Inhibition of TMPRSS2 mRNA expression in human 22Rv1 cells at 10 uM pre-incubated for 2 hrs before pregnenolone stimulation for 24 hrs by RT-qPCR analysis
Assay type: functional, cell-based
Conditions: not given
Method in brief: (§1)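 22Rv1 cells pretreated 2 h with test agents, then stimulated 24 h with 20 nM pregnenolone; AR, TMPRSS2 and PSA mRNA measured by RT-qPCR, given as ratio to pregnenolone-free control.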

Compound	inhibition
C[C@]12CC[C@H](O)CC1=CC[C@@H]1[C@@H]2CC[C@]2(C)C(c3cccnc3)=CC[C@@H]12	Active
CC(C)C(=O)Nc1ccc([N+](=O)[O-])c(C(F)(F)F)c1	Active

System: PC-3
Test: Inhibition of cell proliferation of human PC3 cells over-expressing AKR1C3 at 1 uM incubated for 72 hrs by alamar blue assay
Assay type: functional, cell-based
Conditions: not given

Compound	inhibition
COC[C@H]1OC(=O)c2coc3c2[C@@]1(C)C1=C(C3=O)[C@@H]2CCC(=O)[C@@]2(C)C[C@H]1OC(C)=O	Active

Species on record: Homo sapiens
Test: Ratio of IC50 for inhibition of recombinant AKR1C4 (unknown origin) inhibition of recombinant AKR1C3 (unknown origin)
Conditions: not given

Compound	Ratio IC50
N=c1oc2c(O)cccc2cc1C(=O)Nc1ccccc1C(F)(F)F	> 500
N=c1oc2c(O)cccc2cc1C(=O)Nc1cccc(F)c1	> 340
N=c1oc2c(O)cccc2cc1C(=O)Nc1ccccc1Cl	> 180
N=c1oc2c(O)cccc2cc1C(=O)Nc1cccc(Cl)c1	> 220

Target: T2, Androgen receptor (Homo sapiens) (UniProt P10275)
T2 sequence (whole entry): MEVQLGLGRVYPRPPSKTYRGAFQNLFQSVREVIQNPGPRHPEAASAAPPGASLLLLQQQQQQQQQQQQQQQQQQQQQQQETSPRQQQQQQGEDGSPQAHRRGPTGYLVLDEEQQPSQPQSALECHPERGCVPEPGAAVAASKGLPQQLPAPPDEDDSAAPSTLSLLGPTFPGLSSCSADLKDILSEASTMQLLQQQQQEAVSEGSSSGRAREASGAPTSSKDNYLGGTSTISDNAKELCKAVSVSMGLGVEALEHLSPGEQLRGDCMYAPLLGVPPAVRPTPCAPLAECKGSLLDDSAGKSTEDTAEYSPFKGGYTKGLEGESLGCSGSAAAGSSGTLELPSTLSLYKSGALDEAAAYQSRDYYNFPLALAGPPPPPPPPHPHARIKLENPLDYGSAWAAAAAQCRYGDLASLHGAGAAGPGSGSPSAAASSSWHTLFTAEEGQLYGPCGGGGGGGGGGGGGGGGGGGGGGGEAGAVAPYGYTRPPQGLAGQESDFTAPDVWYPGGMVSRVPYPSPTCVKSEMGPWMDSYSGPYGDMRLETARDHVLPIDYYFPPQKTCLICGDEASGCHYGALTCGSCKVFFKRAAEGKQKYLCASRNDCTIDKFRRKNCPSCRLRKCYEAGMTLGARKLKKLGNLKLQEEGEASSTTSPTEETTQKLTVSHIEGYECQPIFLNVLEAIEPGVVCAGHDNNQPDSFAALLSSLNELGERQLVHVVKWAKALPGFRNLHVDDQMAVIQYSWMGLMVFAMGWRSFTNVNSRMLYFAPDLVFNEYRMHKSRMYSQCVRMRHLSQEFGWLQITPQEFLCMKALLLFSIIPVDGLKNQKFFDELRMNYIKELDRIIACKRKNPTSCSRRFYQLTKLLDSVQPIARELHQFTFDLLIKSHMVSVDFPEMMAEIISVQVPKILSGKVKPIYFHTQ
Test: Agonistic activity at AR in human 22Rv1 cells assessed as effect on cell number at 1 nM by CCK8 assay
Assay type: cell-based
Conditions: CWR22R

Compound	Activity
N=c1oc2c(O)cccc2cc1C(=O)Nc1cccc(F)c1	inactive
N=c1oc2c(O)cccc2cc1C(=O)Nc1ccccc1Cl	inactive
N=c1oc2c(O)cccc2cc1C(=O)Nc1cccc(Cl)c1	inactive

Target: T3, Aldo-keto reductase family 1 member C1 (Homo sapiens, UniProt Q04828)
T3 sequence (Q04828 whole entry): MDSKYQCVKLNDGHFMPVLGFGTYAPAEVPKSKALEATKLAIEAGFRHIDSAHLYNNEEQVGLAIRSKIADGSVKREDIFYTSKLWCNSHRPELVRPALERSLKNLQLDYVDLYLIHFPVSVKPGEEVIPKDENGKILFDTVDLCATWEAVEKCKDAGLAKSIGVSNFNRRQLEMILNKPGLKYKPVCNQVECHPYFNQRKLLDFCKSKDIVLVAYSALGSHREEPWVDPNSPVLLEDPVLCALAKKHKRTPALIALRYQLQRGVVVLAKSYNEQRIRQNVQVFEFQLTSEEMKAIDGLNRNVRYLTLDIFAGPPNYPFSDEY
Test: Inhibition of recombinant AKR1C1 (unknown origin) assessed as reduction in S-tetralol-induced dehydrogenase activity by measuring NADPH level
Conditions: not given

Compound	IC50 [nM]
N=c1oc2c(O)cccc2cc1C(=O)Nc1ccccc1C(F)(F)F	> 10000
N=c1oc2c(O)cccc2cc1C(=O)Nc1cccc(F)c1	> 10000
N=c1oc2c(O)cccc2cc1C(=O)Nc1ccccc1Cl	> 10000
N=c1oc2c(O)cccc2cc1C(=O)Nc1cccc(Cl)c1	> 10000

Species on record: Homo sapiens
Test: Ratio of IC50 for inhibition of recombinant AKR1C2 (unknown origin) inhibition of recombinant AKR1C3 (unknown origin)
Conditions: not given

Compound	Ratio IC50
N=c1oc2c(O)cccc2cc1C(=O)Nc1ccccc1C(F)(F)F	> 500
N=c1oc2c(O)cccc2cc1C(=O)Nc1cccc(F)c1	> 340
N=c1oc2c(O)cccc2cc1C(=O)Nc1ccccc1Cl	> 180
N=c1oc2c(O)cccc2cc1C(=O)Nc1cccc(Cl)c1	> 220

Target: T4, Aldo-keto reductase family 1 member C4 (Homo sapiens, UniProt P17516)
T4 sequence (P17516 whole entry): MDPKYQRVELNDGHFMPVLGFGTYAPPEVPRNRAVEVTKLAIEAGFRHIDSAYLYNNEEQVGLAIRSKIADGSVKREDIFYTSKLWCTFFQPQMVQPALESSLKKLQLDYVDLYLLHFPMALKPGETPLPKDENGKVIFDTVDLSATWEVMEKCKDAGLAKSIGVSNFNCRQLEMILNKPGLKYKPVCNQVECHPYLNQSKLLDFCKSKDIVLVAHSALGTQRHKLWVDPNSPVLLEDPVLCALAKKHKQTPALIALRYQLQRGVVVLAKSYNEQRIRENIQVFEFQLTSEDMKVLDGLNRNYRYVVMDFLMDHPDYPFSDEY
Test: Inhibition of recombinant AKR1C4 (unknown origin) assessed as reduction in S-tetralol-induced dehydrogenase activity by measuring NADPH level
Conditions: not given

Compound	IC50 [nM]
N=c1oc2c(O)cccc2cc1C(=O)Nc1ccccc1C(F)(F)F	> 10000
N=c1oc2c(O)cccc2cc1C(=O)Nc1cccc(F)c1	> 10000
N=c1oc2c(O)cccc2cc1C(=O)Nc1ccccc1Cl	> 10000
N=c1oc2c(O)cccc2cc1C(=O)Nc1cccc(Cl)c1	> 10000

Target: T5, Aldo-keto reductase family 1 member C3 (Homo sapiens, UniProt P42330)
T5 sequence (P42330 whole entry): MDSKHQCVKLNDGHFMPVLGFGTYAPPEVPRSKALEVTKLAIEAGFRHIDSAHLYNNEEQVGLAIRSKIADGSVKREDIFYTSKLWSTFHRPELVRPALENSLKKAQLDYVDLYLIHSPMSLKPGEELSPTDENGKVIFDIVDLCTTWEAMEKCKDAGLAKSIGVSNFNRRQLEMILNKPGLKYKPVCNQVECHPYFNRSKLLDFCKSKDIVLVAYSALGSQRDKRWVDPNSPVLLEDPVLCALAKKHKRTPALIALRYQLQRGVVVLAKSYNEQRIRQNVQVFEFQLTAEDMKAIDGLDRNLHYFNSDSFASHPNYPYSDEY
Test: Inhibition of recombinant AKR1C3 (unknown origin) assessed as reduction in S-tetralol-induced dehydrogenase activity by measuring NADPH level
Conditions: not given

Compound	IC50 [nM]
N=c1oc2c(O)cccc2cc1C(=O)Nc1ccccc1C(F)(F)F	20
N=c1oc2c(O)cccc2cc1C(=O)Nc1cccc(F)c1	29
N=c1oc2c(O)cccc2cc1C(=O)Nc1ccccc1Cl	56
N=c1oc2c(O)cccc2cc1C(=O)Nc1cccc(Cl)c1	46

Species on record: Homo sapiens
Test: Ratio of IC50 for inhibition of CBR1 (unknown origin) inhibition of recombinant AKR1C3 (unknown origin)
Conditions: not given

Compound	Ratio IC50
N=c1oc2c(O)cccc2cc1C(=O)Nc1ccccc1C(F)(F)F	4
N=c1oc2c(O)cccc2cc1C(=O)Nc1cccc(F)c1	13
N=c1oc2c(O)cccc2cc1C(=O)Nc1ccccc1Cl	0.6
N=c1oc2c(O)cccc2cc1C(=O)Nc1cccc(Cl)c1	3

System: CWR22R
Test: Induction of apoptosis in human 22Rv1 cells pre-incubated for 2 hrs before addition of pregnenolone for 24 hrs
Assay type: functional, cell-based
Conditions: not given

Compound	Activity
C[C@]12CC[C@H](O)CC1=CC[C@@H]1[C@@H]2CC[C@]2(C)C(c3cccnc3)=CC[C@@H]12	Active

System: CWR22R
Test: Inhibition of AR mRNA expression in human 22Rv1 cells at 10 uM pre-incubated for 2 hrs before pregnenolone stimulation for 24 hrs by RT-qPCR analysis
Assay type: functional, cell-based
Conditions: not given
Method in brief: as §1

Compound	inhibition
C[C@]12CC[C@H](O)CC1=CC[C@@H]1[C@@H]2CC[C@]2(C)C(c3cccnc3)=CC[C@@H]12	Active
CC(C)C(=O)Nc1ccc([N+](=O)[O-])c(C(F)(F)F)c1	Active

Target: T6, Aldo-keto reductase family 1 member C2 (Homo sapiens, UniProt P52895)
T6 sequence (P52895 whole entry): T3 sequence (Q04828 whole entry) with T38V, R47H, L54V, C87S, V151M, R170H, Q172L
Test: Inhibition of recombinant AKR1C2 (unknown origin) assessed as reduction in S-tetralol-induced dehydrogenase activity by measuring NADPH level
Conditions: not given

Compound	IC50 [nM]
N=c1oc2c(O)cccc2cc1C(=O)Nc1ccccc1C(F)(F)F	> 10000
N=c1oc2c(O)cccc2cc1C(=O)Nc1cccc(F)c1	> 10000
N=c1oc2c(O)cccc2cc1C(=O)Nc1ccccc1Cl	> 10000
N=c1oc2c(O)cccc2cc1C(=O)Nc1cccc(Cl)c1	> 10000

System: CWR22R
Test: Inhibition of PSA mRNA expression in human 22Rv1 cells at 10 uM pre-incubated for 2 hrs before pregnenolone stimulation for 24 hrs by RT-qPCR analysis
Assay type: functional, cell-based
Conditions: not given
Method in brief: as §1

Compound	inhibition
C[C@]12CC[C@H](O)CC1=CC[C@@H]1[C@@H]2CC[C@]2(C)C(c3cccnc3)=CC[C@@H]12	Active
CC(C)C(=O)Nc1ccc([N+](=O)[O-])c(C(F)(F)F)c1	Active

System: CWR22R
Test: Induction of ROS generation in human 22Rv1 cells at 10 uM by DCFH-DA dye based flow cytometric analysis
Assay type: functional, cell-based
Conditions: not given
Method in brief: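 22Rv1 cells exposed 3 h to 10 μM inhibitor and/or abiraterone, or 50 μM enzalutamide; intracellular ROS by flow cytometry as DCF-positive cells, percent of vehicle control.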

Compound	Activity
C[C@]12CC[C@H](O)CC1=CC[C@@H]1[C@@H]2CC[C@]2(C)C(c3cccnc3)=CC[C@@H]12	Active

System: CWR22R
Test: Inhibition of pregnenolone-induced cell proliferation of human 22Rv1 cells at 10 uM pre-incubated for 2 hrs before pregnenolone stimulation for 72 hrs by alamar blue assay
Assay type: functional, cell-based
Conditions: not given
Method in brief: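 22Rv1 cells (AKR1C3- and AR-expressing) pretreated 2 h with agents, then cultured 72 h with 20 nM pregnenolone; viable cell number given as percent of pregnenolone-free control.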

Compound	inhibition
C[C@]12CC[C@H](O)CC1=CC[C@@H]1[C@@H]2CC[C@]2(C)C(c3cccnc3)=CC[C@@H]12	Active
CC(C)C(=O)Nc1ccc([N+](=O)[O-])c(C(F)(F)F)c1	Active
